Data reported in ChEMBL document CHEMBL1123990, “The in vitro dental plaque inhibitory properties of a series of N-[1-alkyl-4(1H)-pyridinylidene]alkylamines” (1988).
Values after ≈ are worked out from the molar mass of the structure shown.

Columns and labels:
Streptococcus sobrinus [1] = assay: Chlorohexidine coefficient for Streptococcus sobrinus 6715-13; type: functional
How it was run: (§1)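 Hydroxylapatite-grown plaques were exposed once daily for 2 min to varying concentrations of agent until the organisms were killed. The highest level tested was 0.2% w/v for 5 days. Tests were run in duplicate. PBI is the concentration (mM) × duration (min) × frequency (days) needed for plaque kill. CC is the chlorhexidine PBI divided by the test-agent PBI.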

Actinomyces naeslundii [2] = assay: Plaque bactericidal index against Actinomyces naeslundii 631; type: functional; how it was run: as §1
Streptococcus mutans [3] = assay: Plaque bactericidal index against Streptococcus mutans IB1600; type: functional; how it was run: as §1
Streptococcus mutans [4] = assay: Plaque bactericidal index against Streptococcus mutans FA-1; type: functional; how it was run: as §1
Actinomyces naeslundii [5] = assay: Plaque bactericidal index against Actinomyces naeslundii N/3; type: functional; how it was run: as §1
Streptococcus mutans [6] = assay: Plaque bactericidal index against Streptococcus mutans GR-5; type: functional; how it was run: as §1
Actinomyces naeslundii [7] = assay: Plaque bactericidal index against Actinomyces naeslundii N/9; type: functional; how it was run: as §1
Streptococcus mitis [8] = assay: Plaque bactericidal index against Streptococcus mitis 90557; type: functional; how it was run: as §1
Actinomyces naeslundii [9] = assay: Chlorohexidine coefficient for Actinomyces naeslundii N/3; type: functional; how it was run: as §1
Streptococcus sobrinus [10] = assay: Minimal bactericidal concentration against Streptococcus sobrinus 6715-13; type: functional
How it was run: (§2)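 Plaques were grown on standardized ceramic hydroxylapatite plates and immersed once in agent for 30 min. They were rinsed with sterile distilled water, moved to fresh broth and incubated anaerobically at 37 °C. Kill meant no further culture acid production, no turbidity change, and no growth when 48-h post-treatment plaque samples were subcultured. Tests were run in duplicate.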

Streptococcus mitis [11] = assay: Chlorohexidine coefficient for Streptococcus mitis 90557; type: functional; how it was run: as §1
Actinomyces viscosus [12] = assay: Plaque bactericidal index against Actinomyces viscosus M-100 measured as chlorohexidine coefficient; type: functional; how it was run: as §1
Streptococcus mitis [13] = assay: Plaque bactericidal index against Streptococcus mitis 176-A1; type: functional; how it was run: as §1
Streptococcus sanguinis [14] = assay: Chlorohexidine coefficient for Streptococcus sanguis ATCC 10558; type: functional; how it was run: as §1
Streptococcus mutans [15] = assay: Chlorohexidine coefficient for Streptococcus mutans GR-5; type: functional; how it was run: as §1
Actinomyces viscosus [16] = assay: Plaque bactericidal index against Actinomyces viscosus 626; type: functional; how it was run: as §1
Actinomyces viscosus [17] = assay: Plaque bactericidal index against Actinomyces viscosus M-100; type: functional; how it was run: as §1
Actinomyces viscosus [18] = assay: Chlorohexidine coefficient for Actinomyces viscosus M-626; type: functional; how it was run: as §1
Actinomyces naeslundii [19] = assay: Chlorohexidine coefficient for Actinomyces naeslundii B74; type: functional; how it was run: as §1
Actinomyces naeslundii [20] = assay: Chlorohexidine coefficient for Actinomyces naeslundii N/9; type: functional; how it was run: as §1
Actinomyces naeslundii [21] = assay: Chlorohexidine coefficient for Actinomyces naeslundii 631; type: functional; how it was run: as §1
Streptococcus mutans [22] = assay: Chlorohexidine coefficient for Streptococcus mutans IB1600; type: functional; how it was run: as §1
Streptococcus sanguinis [23] = assay: Plaque bactericidal index against Streptococcus sanguis H7P; type: functional
How it was run: (§3)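 Plaques were grown on standardized ceramic hydroxylapatite plates and treated once daily for 2 min with varying concentrations until kill. They were then rinsed in sterile water and incubated in fresh broth at 37 °C anaerobically. Kill meant no acid production, no turbidity change, and no regrowth of 48-h post-treatment subcultures. Tests were run in duplicate. PBI = concn (mM) × min × days to kill; CC = chlorhexidine PBI ÷ test PBI.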

Streptococcus mitis [24] = assay: Chlorohexidine coefficient for Streptococcus mitis 176-A1; type: functional; how it was run: as §1
Streptococcus mutans [25] = assay: Plaque bactericidal index against Streptococcus mutans OMZ-61; type: functional; how it was run: as §3
Actinomyces naeslundii [26] = assay: Plaque bactericidal index against Actinomyces naeslundii B74; type: functional; how it was run: as §1
Streptococcus sanguinis [27] = assay: Chlorohexidine coefficient for Streptococcus sanguis H7P; type: functional; how it was run: as §3
Actinomyces viscosus [28] = assay: Chlorohexidine coefficient for Actinomyces viscosus M-100; type: functional; how it was run: as §1
Streptococcus mutans [29] = assay: Chlorohexidine coefficient for Streptococcus mutans OMZ-61; type: functional; how it was run: as §1
Actinomyces viscosus [30] = assay: Chlorohexidine coefficient for Actinomyces viscosus 8A06; type: functional; how it was run: as §1
Streptococcus mutans [31] = assay: Chlorohexidine coefficient for Streptococcus mutans FA-1; type: functional; how it was run: as §1
Actinomyces viscosus [32] = assay: Plaque bactericidal index against Actinomyces viscosus 8A06; type: functional; how it was run: as §1
Streptococcus sobrinus [33] = assay: Plaque bactericidal index against Streptococcus sobrinus SL-1; type: functional; how it was run: as §1
Streptococcus sanguinis [34] = assay: Plaque bactericidal index against Streptococcus sanguis ATCC 10558; type: functional; how it was run: as §1
Streptococcus sobrinus [35] = assay: Chlorohexidine coefficient for Streptococcus sobrinus SL-1; type: functional; how it was run: as §1
Streptococcus sobrinus [36] = assay: Plaque bactericidal index against Streptococcus sobrinus 6715-13; type: functional; how it was run: as §1
Actinomyces viscosus [37] = assay: Chlorohexidine coefficient for Actinomyces viscosus T14V; type: functional; how it was run: as §1
Streptococcus sobrinus [38] = assay: Plaque bactericidal index against Streptococcus sobrinus 6715-13 measured as chlorohexidine coefficient; type: functional; how it was run: as §1
Streptococcus sobrinus [39] = assay: Plaque bactericidal index against Streptococcus sobrinus 6715-13 measured as chlorohexidine coefficient; d=Not bactericidal at highest concentration tested (0.2% w/v, 2min, 5 days); type: functional, organism-based; how it was run: as §1
Actinomyces viscosus [40] = assay: Plaque bactericidal index against Actinomyces viscosus M-100 measured as chlorohexidine coefficient; d=Not bactericidal at highest concentration tested (0.2% w/v, 2min, 5 days); type: functional, organism-based; how it was run: as §1
Streptococcus sobrinus [41] = assay: Minimal bactericidal concentration against Streptococcus sobrinus 6715-13.; type: functional; how it was run: as §2

`CCCCCCCCN=c1ccn(CCCCCCCC)cc1.Cl` [PIRTENIDINE HYDROCHLORIDE] showed a CC (Streptococcus sobrinus [1]) of 9.1, a PBI (Actinomyces naeslundii [2]) of 2.8 and a PBI (Streptococcus mutans [3]) of 1.4. It also gave a PBI (Streptococcus mutans [4]) of 1.4, a PBI (Actinomyces naeslundii [5]) of 1.4 and a PBI (Streptococcus mutans [6]) of 1.4. It also gave a PBI (Actinomyces naeslundii [7]) of 1.4, a PBI (Streptococcus mitis [8]) of 5 and a CC (Actinomyces naeslundii [9]) of 13.7. It also gave an MBC (Streptococcus sobrinus [10]) of 280 µM, a CC (Streptococcus mitis [11]) of 6.4 and a PBI (Actinomyces viscosus [12]) of 2.8. For the same molecule, the PBI (Streptococcus mitis [13]) was 20, the CC (Streptococcus sanguinis [14]) was 6.4 and the CC (Streptococcus mutans [15]) was 18.3. The PBI (Actinomyces viscosus [16]) was 1.4, the PBI (Actinomyces viscosus [17]) was 2.8 and the CC (Actinomyces viscosus [18]) was 13.7. It also gave a CC (Actinomyces naeslundii [19]) of 13.7, a CC (Actinomyces naeslundii [20]) of 13.7 and a CC (Actinomyces naeslundii [21]) of 6.9. For the same molecule, the CC (Streptococcus mutans [22]) was 18.3, the PBI (Streptococcus sanguinis [23]) was 10 and the CC (Streptococcus mitis [24]) was 1.6. It also gave a PBI (Streptococcus mutans [25]) of 1.4, a PBI (Actinomyces naeslundii [26]) of 1.4 and a CC (Streptococcus sanguinis [27]) of 3.2. The CC (Actinomyces viscosus [28]) was 6.9, the CC (Streptococcus mutans [29]) was 18.3 and the CC (Actinomyces viscosus [30]) was 4.6. It also gave a CC (Streptococcus mutans [31]) of 18.3, a PBI (Actinomyces viscosus [32]) of 4.2 and a PBI (Streptococcus sobrinus [33]) of 2.8. It also gave a PBI (Streptococcus sanguinis [34]) of 5, a CC (Streptococcus sobrinus [35]) of 9.1 and a PBI (Streptococcus sobrinus [36]) of 2.8. The CC (Actinomyces viscosus [37]) was 13.7 and the PBI (Streptococcus sobrinus [38]) was 2.8.

`Br.CCCCCCCCN=c1ccn(CCCCCC)cc1` showed a CC (Streptococcus sobrinus [1]) of 2.4, an MBC (Streptococcus sobrinus [10]) of 1350 µM and a PBI (Actinomyces viscosus [12]) of 13.5. For the same molecule, the CC (Actinomyces viscosus [28]) was 1.4 and the PBI (Streptococcus sobrinus [38]) was 10.8.

With `CCCCCCCCCCCCCCN=c1ccn(Cc2ccccc2)cc1` the MBC (Streptococcus sobrinus [10]) was 240 µM (≈ 91.3 µg/mL), the PBI (Streptococcus sobrinus [39]) was “Not bactericidal” and the PBI (Actinomyces viscosus [40]) was “Not bactericidal”.

`CCCCCCCCCN=c1ccn(CCCCCCCCC)cc1.Cl` gave a CC (Streptococcus sobrinus [1]) of 2.5, an MBC (Streptococcus sobrinus [10]) of 2610 µM and a PBI (Actinomyces viscosus [12]) of 5.2. For the same molecule, the CC (Actinomyces viscosus [28]) was 4 and the PBI (Streptococcus sobrinus [38]) was 10.4.

`CCCCCCCn1ccc(=NCCCCCC)cc1.Cl` was tested, and the CC (Streptococcus sobrinus [1]) was 2, the PBI (Actinomyces viscosus [12]) was 6.4 and the CC (Actinomyces viscosus [28]) was 3. The MBC (Streptococcus sobrinus [41]) was 1600 µM and the PBI (Streptococcus sobrinus [38]) was 12.8.

`CCCCCCCCCn1ccc(=NCCCCCCCC)cc1.Cl` showed a CC (Streptococcus sobrinus [1]) of 1.9, an MBC (Streptococcus sobrinus [10]) of 1350 µM and a PBI (Actinomyces viscosus [12]) of 13.3. The CC (Actinomyces viscosus [28]) was 1.4 and the PBI (Streptococcus sobrinus [38]) was 13.3.

In the case of `Br.CCCCCCCCn1ccc(=NCC(CC)CCCC)cc1` (stereo unspecified), the CC (Streptococcus sobrinus [1]) was 2.5, the MBC (Streptococcus sobrinus [10]) was 1250 µM and the PBI (Actinomyces viscosus [12]) was 10. The CC (Actinomyces viscosus [28]) was 1.9 and the PBI (Streptococcus sobrinus [38]) was 10.

Molecule `CCCCCCCCN=c1ccn(Cc2ccccc2)cc1.Cl` has a CC (Streptococcus sobrinus [1]) of 1.1, an MBC (Streptococcus sobrinus [10]) of 1500 µM and a PBI (Actinomyces viscosus [12]) of 12. It also gave a CC (Actinomyces viscosus [28]) of 1.6 and a PBI (Streptococcus sobrinus [38]) of 24.

Work on `CCCCCCCCN=c1ccn(Cc2ccc(Cl)cc2)cc1.Cl` yielded a CC (Streptococcus sobrinus [1]) of 2.3, an MBC (Streptococcus sobrinus [10]) of 270 µM and a PBI (Actinomyces viscosus [12]) of 5.4. The CC (Actinomyces viscosus [28]) was 3.6 and the PBI (Streptococcus sobrinus [38]) was 10.9.

With `CCCCCCCCCn1ccc(=NCCCCCCC)cc1.Cl` the CC (Streptococcus sobrinus [1]) was 3, the MBC (Streptococcus sobrinus [10]) was 1410 µM and the PBI (Actinomyces viscosus [12]) was 11.3. It also gave a CC (Actinomyces viscosus [28]) of 1.7 and a PBI (Streptococcus sobrinus [38]) of 8.5.

Work on `CCCCCCCCCCCCN=c1ccn(C)cc1.I` yielded a CC (Streptococcus sobrinus [1]) of 2.1, an MBC (Streptococcus sobrinus [10]) of 1240 µM and a PBI (Actinomyces viscosus [12]) of 19.2. For the same molecule, the CC (Actinomyces viscosus [28]) was 1 and the PBI (Streptococcus sobrinus [38]) was 12.4.

For `CCCCCCCCCCCCN=c1ccn(Cc2ccccc2)cc1.Cl`, the CC (Streptococcus sobrinus [1]) was 1.7, the MBC (Streptococcus sobrinus [10]) was 1290 µM and the PBI (Actinomyces viscosus [12]) was 10.3. The CC (Actinomyces viscosus [28]) was 1.9 and the PBI (Streptococcus sobrinus [38]) was 15.4.

`CCCCCCCCCCN=c1ccn(CCCCC)cc1.Cl` showed a CC (Streptococcus sobrinus [1]) of 8.5, an MBC (Streptococcus sobrinus [10]) of 290 µM and a PBI (Actinomyces viscosus [12]) of 5.9. For the same molecule, the CC (Actinomyces viscosus [28]) was 3.2 and the PBI (Streptococcus sobrinus [38]) was 3.

Molecule `Br.CCCCCCCCN=c1ccn(CCCCCCC)cc1` has a CC (Streptococcus sobrinus [1]) of 3.3, an MBC (Streptococcus sobrinus [10]) of 1300 µM and a PBI (Actinomyces viscosus [12]) of 7.8. The CC (Actinomyces viscosus [28]) was 2.5 and the PBI (Streptococcus sobrinus [38]) was 7.8.
